Measured values from different studies.
Lines come from different studies, so protocols differ.
Observed: cell growth or viability

| Structure (SMILES) | cell line | test | setting | viability |
| --- | --- | --- | --- | --- |
| CC(=NNC(=O)c1ccccc1)c1ccc(Nc2nnc(-c3ccc(Cl)cc3)c3ccccc23)cc1 | HepG2 | MTT | 0.625 µM, 24 h | 48.7% |
| CCOC(=O)c1nn(-c2cccc(Cl)c2)/c(=N/N=C(\C)c2ccc(NC(=O)c3ccccc3)cc2)s1 | HepG2 | MTT | 10 µM | 3% |
| CC(C)(C)c1cnc(CSc2cnc(NC(=O)C3CCN(CCCCSc4cccc5c4C(=O)N(C4CCC(=O)NC4=O)C5=O)CC3)s2)o1 (stereo not shown) | HH | CCK-8 | 0.5 µM | 0% |
| CC(=O)Nc1ccc(/C(C)=N/N=c2\sc(C(C)=O)nn2-c2ccc(C)cc2)cc1 | HepG2 | MTT | 2.5 µM | 99.4% |
| CC(=NNC(=O)COc1ccc2c(C)c(Cc3ccccc3)c(=O)oc2c1C)c1ccc(Br)cc1 | HepG2 | MTT | 100 µg/mL | 34.7% |
| O=C(C=Cc1ccccc1)Nc1ccc(Oc2nnc(-c3ccc(Cl)cc3)c3ccccc23)cc1 | HepG2 | MTT | 5 µM, 24 h | 2.49% |
| CC(C)(C)c1cnc(CSc2cnc(NC(=O)C3CCN(CCCCCCCSc4cccc5c4C(=O)N(C4CCC(=O)NC4=O)C5=O)CC3)s2)o1 (stereo not shown) | HH | CCK-8 | 10 nM | 99.5% |
| CC(=NNC(=O)c1ccccc1Br)c1ccc(Nc2nnc(-c3ccc(Cl)cc3)c3ccccc23)cc1 | HepG2 | MTT | 0.625 µM, 24 h | 21.2% |
| CC(=O)c1nn(-c2ccccc2Cl)/c(=N/N=C(\C)c2ccc(NC(=O)c3ccccc3)cc2)s1 | HepG2 | MTT | 78 nM | 71.7% |
| CC(C)(C)c1cnc(CSc2cnc(NC(=O)C3CCN(CCCCCSc4cccc5c4CN(C4CCC(=O)NC4=O)C5=O)CC3)s2)o1 (stereo not shown) | HH | CCK-8 | 0.25 µM | 0% |
